From PubChem BioAssay
Tn6 DDE FP – disrupts Tn6 cyclic peptide binding to fibrin D-Dimer-E complex; Fibrin DD(E) TRITC-Tn6 fluorescence polarization displacement; inhibition, % at 8.3 µM; P02675; 370,000 tested, 0.21% active;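 active = inhibition above a per-campaign cutoff: mean of compounds within control limits plus 3 SD, cut at about 15% in these data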
Target sequence (P02675 whole entry, looked up): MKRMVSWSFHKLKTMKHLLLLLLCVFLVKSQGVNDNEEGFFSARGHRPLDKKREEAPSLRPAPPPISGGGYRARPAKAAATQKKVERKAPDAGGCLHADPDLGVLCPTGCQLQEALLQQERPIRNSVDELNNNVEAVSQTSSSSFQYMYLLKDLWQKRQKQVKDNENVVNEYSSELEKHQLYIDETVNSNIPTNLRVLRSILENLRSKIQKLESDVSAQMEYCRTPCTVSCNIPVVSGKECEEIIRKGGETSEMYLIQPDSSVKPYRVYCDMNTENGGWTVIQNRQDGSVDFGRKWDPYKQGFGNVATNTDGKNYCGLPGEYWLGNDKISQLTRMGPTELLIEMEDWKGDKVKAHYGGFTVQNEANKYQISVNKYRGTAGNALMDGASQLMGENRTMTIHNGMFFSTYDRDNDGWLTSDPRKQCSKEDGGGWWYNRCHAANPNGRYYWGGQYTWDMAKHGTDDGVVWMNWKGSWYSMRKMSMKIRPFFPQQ
RTF Ca sens inh – cardiac RTF calcium desensitization; P19429+P45379; IANBD-labeled cardiac RTF, Ca2+ fluorescence; inhibition, % at 7.15 µM; 340,000 tested, 0.12% active;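 active = inhibition above the mean inhibition of all tested compounds plus 3 SD, cut at about 17% in these data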;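 note: assay run at fixed EC70 calcium of 1.6 mM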
Tn7 DDE FP – DD(E)-Tn7 binding inhibition, primary FP screen; FP displacement of FITC-Tn7 peptide from fibrin DD(E); 0% = median of compound wells per plate; inhibition, % at 8.3 µM; 370,000 tested, 0.13% active; AID 720508;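 active = inhibition above the mean of compounds falling within the control limits plus 3 SD of them, cut at about 14% in these data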
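Assay system: Human fibrin DD(E) protein | Medium: Tris buffer with calcium and detergent, pH 7.8 | Reagent: 0.1 µM fluorescent Tn7 | Compound dosing: Single point at 8.3 µM | Times: 10 min preincubation, 3 h with tracer, room temperature | Detection: Fluorescence polarization of the labelled Tn7 tracer | Controls: Aha-Tn7 high control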
CRFR2-BP antag – antagonists of CRF-binding protein/CRF-R2 receptor complex. inhibition, % at 11.8 µM. HEK293 CRF-R2/CRF-BP, CRF-induced calcium fluorescence. 350,000 tested, 0.59% active;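 active = inhibition of the ligand-induced calcium signal above about 50% at the single tested concentration, limit read from the data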
CRFBP-R2 agonist – agonists of human CRF-binding protein/CRF-R2 receptor complex. activation, % at 13.2 µM. AID 588473. HEK293 CRF-R2/CRF-BP, calcium dye fluorescence (FLIPR); percent of saturating CRF peptide response. 350,000 tested, 0.46% active;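 active = activation of at least 50%, plus an integration ratio under a set limit after plate pattern correction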
RTF Ca sens act – cardiac RTF calcium sensitization. IANBD-labeled TnC RTF fluorescence at EC20 calcium; 0% EC20 calcium, 100% full calcium. activation, % at 7.2 µM. 340,000 tested, 0.24% active. P19429+P45379;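 active = activation above the mean over all tested compounds plus 3 SD, cut at about 30% in these data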;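 note: rise in fluorescence read as greater calcium sensitivity of cardiac thin filaments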
DDE Tn6 FP ctr – DD(E)-Tn6 binding inhibition, counter-screen. Fibrin DD(E), TRITC-Tn6 fluorescence polarization displacement; 0% = median of compound wells, not DMSO. 680 tested, 2% active. inhibition, % at 8.3 µM. AID 720621. shares compounds with Tn6 DDE FP;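 active = inhibition above the mean of test compounds lying between the control limits plus 3 SD of those, cut at about 14% in these data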
Tn6 DDE conf – confirmation of inhibitors of Tn6 binding to human fibrin DD(E). shares compounds with Tn6 DDE FP. inhibition, % at 8.3 µM. 680 tested, 10% active. FP displacement of TRITC-Tn6 peptide from DD(E); 0% = per-plate median of test wells;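 active = inhibition above the mean of compounds lying within the control limits plus 3 SD, cut at about 16% in these data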
Numbers stand for hits; 0 = inactive; - = no result shown; + = active, no number. Compounds with a hit are over-represented: about 1.4% of the library has one in this group of screens.

SMILES	Tn6 DDE FP	RTF Ca sens inh	Tn7 DDE FP	CRFR2-BP antag	CRFBP-R2 agonist	RTF Ca sens act	DDE Tn6 FP ctr	Tn6 DDE conf
CNC(=O)c1cc(Oc2ccc(NC(=O)Nc3ccc(Cl)c(C(F)(F)F)c3)cc2)ccn1	34	0	0	0	0	0	0	0
Cc1ccc(-c2[nH]nc(N)c2N=Nc2cccc(Cl)c2C)cc1	17	0	0	0	0	0	0	0
CCN1C(=O)[C@@H]2[C@@H]3CN(S(=O)(=O)c4ccc(C)cc4)[C@@H](c4ccccc4F)[C@@H]3C(=O)C[C@@H]2C1=O	0	-	0	-	-	-	-	-
O=c1[nH]nc(CNc2ccc(O)cc2)c2ccccc12	16	0	0	0	0	0	0	0
CC1=CC(=O)C(C(C)C)=C/C1=N\OS(=O)(=O)c1ccccc1	0	-	0	-	-	-	-	-
COc1ccc(C=NNC(=O)c2cc(-c3ccc(C)c(C)c3)n[nH]2)cc1OCc1ccccc1	16.3	-	0	-	-	-	0	0
Cc1cc(C)cc(NC(=O)N2CCNC(=O)C2CC(=O)Nc2cc(Cl)ccc2Cl)c1 (stereo not given)	15.8	0	0	0	0	0	0	0
CC1(C(=O)Nc2ccc3c(c2)OCCO3)CN(S(C)(=O)=O)CC(=O)N1CC(F)(F)F (stereo not given)	0	-	0	-	-	-	-	-
CCC(=O)NC(Nc1sc2c(c1C(=O)OC)CCN(C)C2)(C(F)(F)F)C(F)(F)F	17	0	0	0	0	0	0	0
Cc1cc(C(=O)COc2cc(F)ccc2[N+](=O)[O-])c(C)n1C1CC1	15.9	0	0	0	0	0	0	0
COc1cc(NCCCC(C)N)c2ncccc2c1 (stereo not given)	52	0	0	0	0	0	0	20
CCOC(=O)CC[C@H]1CC[C@]2(CCCN(C(=O)c3ccno3)C2)O1	0	-	0	-	-	-	-	-
Cc1cc2cc(CNC(=O)Nc3cccc(Cl)c3)ccc2n1C	70	0	0	0	0	0	0	18
CC(C)C[C@@H]1CC2=C(C(=O)OC(C)(C)O2)[C@H](c2ccc(Cl)cc2)O1	0	-	0	-	-	-	-	-
O=c1ccc2[n+]([O-])c3ccc(O)cc3oc-2c1	+	0	0	0	0	0	0	93
O=C1CCC[C@H]2Cc3nc4cccc(Cl)c4cc3C[C@]23CCCN13	0	-	0	-	-	-	-	-
Cc1cc2ncn(C(=O)c3ccc4c(c3)OCO4)c2cc1C	0	0	0	0	0	0	-	-
Cc1cccc(CCNC(=O)c2ccc(Sc3ccccc3Cl)c([N+](=O)[O-])c2)c1	0	-	0	-	-	-	-	-
COC(=O)[C@]12C[C@H](CC(=O)N3CCSCC3)C(=O)N(Cc3cccc4ccccc34)C1=C[C@H](C1CCCC1)O[C@@H]2C	0	-	0	-	-	-	-	-
Cc1cc(NC(=O)c2ccc(NS(=O)(=O)c3ccc(F)cc3)cc2)no1	17	-	0	-	-	-	0	0
CC(C)(C)n1nnnc1C1c2ccccc2C(=O)N1CCc1c[nH]c2ccccc12 (stereo not given)	0	-	0	-	-	-	-	-
CCOC(=O)c1n[nH]c(=O)c2ccccc12	0	-	0	0	0	-	-	-
CCC[C@H]1[C@@H](OC(=O)N2CCN(c3ccccc3)CC2)CC[C@@]23CCCN2C(=O)CCC[C@@H]13	0	-	0	-	-	-	-	-
CSc1ccc(SC2CN(Cc3ccc(C)cc3)S(=O)(=O)C2)cc1 (stereo not given)	0	-	0	-	-	-	-	-
O=C1N=c2ccccc2=C1c1sc(Nc2cccc(O)c2)nc1O	0	0	0	0	0	0	-	-
SMILES	Tn6 DDE FP	RTF Ca sens inh	Tn7 DDE FP	CRFR2-BP antag	CRFBP-R2 agonist	RTF Ca sens act	DDE Tn6 FP ctr	Tn6 DDE conf
O=C(CN1C(=O)S/C(=C\C=C\c2ccccc2)C1=O)Nc1ccccc1C(=O)O	0	0	0	0	0	0	-	-
COC(=O)c1cc2c(c3c4cc(OC)ccc4n(S(=O)(=O)c4ccc(OC)cc4)c13)C(=O)N(C)C2	0	-	0	-	-	-	-	-
CC1(C)CC(=O)C=C(Nc2ccccc2NC(=O)c2cccc(F)c2F)C1	0	-	0	-	-	-	-	-
COc1ccc(C(=O)c2ccsc2N)cc1	19	0	0	0	0	65	0	0
COc1ccc(OC)c(S(=O)(=O)N2CCCC(C(=O)Nc3c(C)n(C)n(-c4ccccc4)c3=O)C2)c1 (stereo not given)	0	-	0	-	-	-	-	-
O=C(c1ccc(=O)oc1)N1CCOCC1	0	0	0	0	0	0	-	-
COc1ccc(NC(=O)CSCC(=O)Nc2sccc2C#N)cc1	16.3	0	0	0	0	0	0	0
O=C(Nc1cccc(Cl)c1)N1CCOCC1	0	0	0	0	0	0	-	-
c1ccc(Oc2ccccc2-c2cc(NCCc3cccnc3)n3nccc3n2)cc1	16.7	-	0	-	-	-	0	0
Cc1ccc(C(=O)n2cnc3ccccc32)cc1C	16	0	0	0	0	0	0	0
O=S(=O)(c1ccc(NC(=S)NCCC(c2ccccc2)c2ccccc2)cc1)N1CCOCC1	17	0	0	0	0	0	0	0
CC(CN1c2ccccc2Sc2ccccc21)N(C)C (stereo not given)	0	0	0	0	0	0	-	-
O=c1[nH]nc(Cc2ccc(Cl)cc2)c2ccccc12	15	0	0	0	0	0	0	0
O=C(c1coc(=O)c(Br)c1)N1CCOCC1	18.3	0	0	0	0	0	0	0
Cc1ccc(-c2cc(C(=O)NN=Cc3cccc(OCc4ccccc4)c3)[nH]n2)cc1C	20.4	-	0	-	-	-	0	16.4
CCC(CNc1cc(OC)cc2cccnc12)NC1CCCCC1 (stereo not given)	33	0	0	0	0	0	0	0
CCOC(=O)C1(C)C=C(Nc2ccc(O)cc2)C(=O)N1c1ccc(O)cc1 (stereo not given)	24	0	0	0	0	0	0	0
O=C(c1ccc(Br)cc1)N1CCN(S(=O)(=O)c2ccccc2)CC1	16	0	0	0	0	0	0	0
COc1cccc(NC(=O)C2(C)CCN2C(=O)C2CCCCC2)c1 (stereo not given)	0	-	0	-	-	-	-	-
Cc1cccc(C)c1-n1nnnc1C(c1ccccc1)N1CCN(C/C=C/c2ccccc2)CC1 (stereo not given)	0	-	0	-	-	-	-	-
COc1ccc(CC(=O)OCC(=O)N2CCCC(C)C2)cc1 (stereo not given)	15	0	0	0	0	0	0	0
C/C(=C\C(=O)c1ccccc1)Nc1ccc(O)cc1	17	0	0	0	0	0	0	0
O=C(Nc1cccc(F)c1)c1ccc(-n2cncn2)c2ccoc12	16	-	0	-	-	-	0	0
O=C(CCS(=O)(=O)c1ccc(Cl)cc1)N1CCN(c2ccc(F)cc2)CC1	18	0	0	0	0	0	0	0
C=CCn1c(=O)c2c(nc3n2CC(C)CN3Cc2ccccc2)n(C)c1=O (stereo not given)	17	0	0	0	0	0	0	0
Cn1c(SCCc2ccccc2)nnc1-c1ccco1	0	-	0	-	-	-	-	-
